Results on 13 compounds are retold here after ChEMBL document CHEMBL1121949, “Species- or isozyme-specific enzyme inhibitors. 8. Synthesis of disubstituted two-substrate condensation products as inhibitors of rat adenylate kinases” (J Med Chem, 1982).

Each structure is given as a SMILES string. pKi: −log10 of the molar value. Several values for one entry are separate records, joined by “and”; a condition that tells them apart may be missing. Equal values may be shown once.

Assay [1] in a line: Inhibitory activity against rat adenylate kinase M (AK-M)isoenzyme in the presence of ATP competitive inhibition. The method, boiled down:
(§1)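 Rat adenylate kinase isozymes AK II or AK-M were used, with AMP or ATP as the varied substrate. Substrate and inhibitor constants (Ki) came from steady-state kinetics. ATP derivatives, and P1,P5-pentaphosphate derivatives with Ki above 0.10 mM, were added as 1:1 Mg complexes, made by adding MgSO4 to their stock solutions.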

Assay [2] is described as follows: Inhibitory potency against AK II was calculated using the equation KM(ATP) / Ki(ATP varied).
Assay [3] can be described thus: Relative potency inhibitory calculated as the ratio of AK-II/AK-M.
The target of assay [4] is T1, Adenylate kinase 2, mitochondrial (Rattus norvegicus, UniProt P29410). Briefly: Inhibitory activity against rat adenylate kinase II was determined in the presence of ATP, competitive inhibition.
Assay [5] can be described thus: Inhibitory activity against rat adenylate kinase M (AK-M)isoenzyme in the presence of AMP competitive inhibition. In outline: as §1
Assay [6] in a line: Inhibitory potency against AK M was calculated using the equation KM(ATP) / Ki(ATP varied).
Assay [7] concerns the target T1, Adenylate kinase 2, mitochondrial. Briefly: Inhibitory activity against rat adenylate kinase II was determined in the presence of ATP. In outline:
as §1

Assay [8] addresses T2, Adenylate kinase isoenzyme 1 (Rattus norvegicus, UniProt P39069).
T2 sequence (P39069 whole entry): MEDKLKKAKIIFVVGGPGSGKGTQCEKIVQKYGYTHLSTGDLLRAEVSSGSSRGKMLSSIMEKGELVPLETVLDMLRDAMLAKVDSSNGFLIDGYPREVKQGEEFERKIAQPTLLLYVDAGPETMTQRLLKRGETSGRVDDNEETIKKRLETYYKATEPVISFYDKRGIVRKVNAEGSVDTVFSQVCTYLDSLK
Briefly: Inhibitory activity against rat Adenylate kinase M isoenzyme in the presence of ATP. The method, boiled down: as §1

The target of assay [9] is T1, Adenylate kinase 2, mitochondrial. Briefly: Inhibitory activity against rat adenylate kinase II was determined in the presence of ATP, non competitive inhibition. In outline:
as §1

The target is the same in assay [10]. Briefly: Inhibitory activity against rat adenylate kinase II was determined in the presence of AMP, non competitive inhibition. In outline: as §1
The target of assay [11] is T2, Adenylate kinase isoenzyme 1. Briefly: Inhibitory activity against rat Adenylate kinase M isoenzyme in the presence of ATP non competitive inhibition.
In assay [12] the target is T1, Adenylate kinase 2, mitochondrial. Briefly: Inhibitory activity against rat adenylate kinase II was determined in the presence of AMP, competitive inhibition. In outline: as §1
Assay [13] addresses T2, Adenylate kinase isoenzyme 1. Briefly: Inhibitory activity against rat Adenylate kinase M isoenzyme in the presence of ATP non competitive inhibition. The method, boiled down: as §1
A short description of assay [14]: Inhibitory activity against rat adenylate kinase M (AK-M)isoenzyme in the presence of AMP non competitive. The method, boiled down:
as §1

Assay [15] can be described thus: Inhibitory activity against rat adenylate kinase M (AK-M)isoenzyme in the presence of ATP non competitive. In outline: as §1
Assay [16] addresses T1, Adenylate kinase 2, mitochondrial. Briefly: Inhibitory activity against rat adenylate kinase II was determined in the presence of AMP, competitive and non competitive inhibition. In outline: as §1
In assay [17] the target is T2, Adenylate kinase isoenzyme 1. Briefly: Inhibitory activity against rat Adenylate kinase M isoenzyme in the presence of ATPnon competitive inhibition. In outline:
as §1

For assay [18], the target named is T1, Adenylate kinase 2, mitochondrial. Briefly: Inhibitory activity against rat adenylate kinase II was determined in the presence of ATP, competitive inhibition. In outline: as §1
The target of assay [19] is T2, Adenylate kinase isoenzyme 1. Briefly: Inhibitory activity against rat Adenylate kinase M isoenzyme in the presence of ATP competitive inhibition.
For assay [20] the target is unchanged. Briefly: Inhibitory activity against rat Adenylate kinase M isoenzyme in the presence of AMP. In outline:
as §1

Assay [21] concerns the target T1, Adenylate kinase 2, mitochondrial. Briefly: Inhibitory activity against rat adenylate kinase II was determined in the presence of AMP. The method, boiled down:
as §1

A word on the Ki: it is a measure of affinity in units of concentration, obtained from inhibition or displacement. What is called pKi is the Ki on a negative log10 scale, so that one unit is a factor of ten. Turning to `CCSc1nc2c(N)ncnc2n1C1O[C@H](COP(=O)(O)OP(=O)(O)OP(=O)(O)OP(=O)(O)OP(=O)(O)OC[C@H]2OC(n3cnc4c(N)ncnc43)[C@H](O)[C@@H]2O)[C@@H](O)[C@H]1O` (stereo partly specified), the Ki in assay [1] amounted to 3 µM; in [5], 3.5 µM. For the same compound, the Inhibitory potency was 1120 in assay [2] and 190 in assay [6]. Also, the Relative inhibitory potency in assay [3] was 5.9. For the same compound, the negative-log Ki (pKi) in [4] was 7.22 and 7.10.
As for `C[C@@H](OP(=O)(O)OP(=O)(O)OP(=O)(O)O)[C@H]1OC(n2cnc3c(N)ncnc32)[C@H](O)[C@@H]1O` (stereo partly specified), the results for the pKi in [7] and in assay [8] were 2.66 and 2.74, respectively. Also, the Relative inhibitory potency in assay [3] was 0.13.
Regarding `Nc1ncnc2c1ncn2[C@@H]1O[C@H](CO)[C@@H](O)[C@H]1O` [ADENOSINE], the pKi in [9] is 1.06; in assay [10], 1.04; in [11] it was 1.09.
As to `Nc1ncnc2c1ncn2C1O[C@H](CCP(=O)(O)OP(=O)(O)OP(=O)(O)O)[C@@H](O)[C@H]1O` (stereo partly specified), the Inhibitory potency in assay [2] was 0.17; in assay [6], less than 0.095. Moreover, the Relative inhibitory potency in assay [3] is more than 1.8. The pKi in assay [12] is 3.27; in assay [13] it was 2.40.
For the compound `Nc1ncnc2c1ncn2[C@@H]1O[C@H](COP(=O)(O)OP(=O)(O)OP(=O)(O)O)[C@@H](O)[C@H]1O` [ADENOSINE TRIPHOSPHATE], the pKi in [9] was 4.05; in assay [13], 3.24.
Consider `CCSc1nc2c(N)ncnc2n1C1O[C@H](COP(=O)(O)OP(=O)(O)OP(=O)(O)OP(=O)(O)OP(=O)(O)OC[C@H]2OC(n3c(SCC)nc4c(N)ncnc43)[C@H](O)[C@@H]2O)[C@@H](O)[C@H]1O` (stereo partly specified), for which the Inhibitory potency in assay [2] was 14; in [6] it was less than 0.63. Further, the Relative inhibitory potency in [3] was more than 22. Also, the negative logarithm of the Ki (pKi) in [4] was 5.00 and 5.19. Moreover, the Ki was determined as 900 µM in [14] and 600 µM in assay [15].
As to `CCC[C@@H](OP(=O)(O)OP(=O)(O)OP(=O)(O)OP(=O)(O)OP(=O)(O)OC[C@H]1OC(n2c(SCC)nc3c(N)ncnc32)[C@H](O)[C@@H]1O)[C@H]1OC(n2cnc3c(N)ncnc32)[C@H](O)[C@@H]1O` (stereo partly specified), the Ki amounted to 120 µM in assay [1] and 160 µM in [5]. The values for the Inhibitory potency in [2] and in assay [6] were 1.7 and 4.8, respectively. The Relative inhibitory potency in assay [3] was 0.36. Further, the pKi in assay [4] was 4.28; in [16] it was 4.20.
On to `CCC[C@@H](OP(=O)(O)OP(=O)(O)OP(=O)(O)O)[C@H]1OC(n2cnc3c(N)ncnc32)[C@H](O)[C@@H]1O` (stereo partly specified), for which the Inhibitory potency in assay [2] was 0.2; in assay [6], less than 0.084. Besides, in assay [3], the Relative inhibitory potency is more than 2.4. In addition, the pKi was 3.35 in assay [4] and 2.35 in assay [17].
`CCSc1nc2c(N)ncnc2n1C1O[C@H](COP(=O)(O)OP(=O)(O)OP(=O)(O)OP(=O)(O)OP(=O)(O)O[C@H](C)[C@H]2OC(n3cnc4c(N)ncnc43)[C@H](O)[C@@H]2O)[C@@H](O)[C@H]1O` (stereo partly specified): the Ki in [1] and in assay [5] was 31 µM in each case. For the same compound, the Inhibitory potency in [2] is 60; in [6] it was 18.4. In addition, the Relative inhibitory potency in [3] is 3.3. Besides, the figures for the pKi in assay [4] and in [10] were 5.82 and 5.55, respectively.
With `CCC[C@H](OP(=O)(O)OP(=O)(O)OP(=O)(O)O)[C@H]1OC(n2cnc3c(N)ncnc32)[C@H](O)[C@@H]1O` (stereo partly specified), the Inhibitory potency is 0.2 in [2] and 1.9 in assay [6]. Further, the Relative inhibitory potency in assay [3] is 0.11. For the same compound, the pKi is 3.35 in assay [18] and 3.52 in assay [19].
As for `CCSc1nc2c(N)ncnc2n1[C@@H]1O[C@H](COP(=O)(O)OP(=O)(O)OP(=O)(O)O)[C@@H](O)[C@H]1O`, the pKi in [8] was 2.21.
Consider `C[C@H](OP(=O)(O)OP(=O)(O)OP(=O)(O)O)[C@H]1OC(n2cnc3c(N)ncnc32)[C@H](O)[C@@H]1O` (stereo partly specified), for which the Inhibitory potency in assay [2] was 0.045; in [6], less than 0.21. The negative-log Ki (pKi) in assay [18] is 2.70; in [13], 2.74.
One may read the Km as the concentration of substrate that gives half-maximal velocity. As to `Nc1ncnc2c1ncn2[C@@H]1O[C@H](COP(=O)(O)O)[C@@H](O)[C@H]1O` [ADENOSINE PHOSPHATE], the Km in assay [20] amounted to 580 µM. For the same compound, the pKi in [21] was 4.10.
